Experiments:
Assay type in all cases: organism-based
Set-up in all cases: dose 100 mg/kg, route oral
Details in all cases: in vivo, 840 h
[1] = test system: Mus musculus; assay: Toxicity in collagen-induced B10.RIII mouse arthritis model assessed as change in insulin level at 100 mg/kg, po qd for 35 days relative to 1% methylcellulose-treated control
How it was run: (§1)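 Female B10.RIII mice were immunized at 12–15 weeks with porcine type II collagen emulsified in complete Freund's adjuvant (100 μg intradermal, tail base). Animals were enrolled at first arthritis signs, 10 per group, and dosed orally once daily for five weeks in 1% methylcellulose. Paws were scored 1–4 each (max 16), with AUC taken. Serum was collected at day 35. Femur cortical thickness was measured by microCT in non-immunized, age-matched mice given the same dosing.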

[2] = test system: Mus musculus; assay: Toxicity in collagen-induced B10.RIII mouse arthritis model assessed as change in free fatty acid level at 100 mg/kg, po qd for 35 days relative to 1% methylcellulose-treated control; how it was run: as §1
[3] = test system: Mus musculus; assay: Toxicity in collagen-induced B10.RIII mouse arthritis model assessed as change in AUC at 100 mg/kg, po qd for 35 days relative to 30% cremophor-treated control
How it was run: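 Female B10.RIII mice were immunized with porcine type II collagen in complete Freund's adjuvant, enrolled at arthritis onset (10/group), and dosed orally once daily for five weeks in 30% cremophor vehicle. Four paws were scored 1–4 (max 16), as AUC. Serum biomarkers were taken at day 35. Femur cortical thickness was measured by microCT in non-immunized, age-matched mice dosed identically.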

Row | SMILES | Activity [1] | Activity [2] | Activity [3]
1 | Cc1ccc(F)cc1C(C)(C)C[C@@](O)(Cc1cc2ncncc2[nH]1)C(F)(F)F | 17% | 14% | 
2 | Cc1ccc(F)cc1C(C)(C)C[C@@](O)(Cc1cc2nnccc2[nH]1)C(F)(F)F |  |  | -53%
